Data published in ChEMBL document CHEMBL1208782, “Synthesis and pharmacological validation of a novel series of non-steroidal FXR agonists” (Bioorg Med Chem Lett, 2010).
Calls of active or inactive are those of the source. The rule behind the calls is not given here.

What was measured:
Mus musculus [1] = test: Reduction in total plasma cholesterol level in db/db mouse at 1-25 mg/kg bid after 12 days; assay type: functional, organism-based
Summary of the method: (§1)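 C57BL/KSK-mLep^db/mLep^db mice were dosed orally at 1, 5 and 25 mg/kg b.i.d. for 12 days. Total plasma triglycerides and total plasma cholesterol were measured, with cholesterol reported as mg/dl. Significance was given at p<0.05, <0.01 and <0.001 levels.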

[2] = Drug level in db/db mouse liver at 25 mg/kg bid after 24 hrs by LC/MS-MS analysis; assay type: ADME, organism-based; design: dose 25 mg/kg; details: read-out: Drug uptake
Summary of the method: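 C57BL/KSK-mLep^db/mLep^db (db/db) mice dosed orally b.i.d. for 12 days at 1, 5 or 25 mg/kg. Liver concentrations of parent compound measured 24 h after the last administration.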

Mus musculus [3] = test: Reduction in total plasma triglyceride level in db/db mouse at 1-25 mg/kg bid after 12 days; assay type: functional, organism-based; summary of the method: as §1
[4] = Drug level in db/db mouse liver at 25 mg/kg bid after 4 hrs by LC/MS-MS analysis; assay type: ADME, organism-based; design: dose 25 mg/kg; details: read-out: Drug uptake
Summary of the method: (§2)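 db/db mice were dosed twice daily for 12 days. Plasma and liver concentrations were determined 4 h and 24 h after the last administration.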

[5] = Plasma concentration in db/db mouse at 25 mg/kg bid after 4 hrs by LC/MS-MS analysis; assay type: ADME, organism-based; design: dose 25 mg/kg; details: read-out: Drug uptake; summary of the method: as §2
[6] = Plasma concentration in db/db mouse at 25 mg/kg bid after 24 hrs by LC/MS-MS analysis; assay type: ADME, organism-based; design: dose 25 mg/kg; details: read-out: Drug uptake; summary of the method: as §2
Bile acid receptor [7] = molecular target: T1, Bile acid receptor (Homo sapiens, UniProt Q96RI1); test: Agonist activity at human full length FXR transfected in HEK293 cells coexpressing pTRexDest/pGL2promotor assessed as luciferase activity by direct reporter cellular assay; assay type: functional, cell-based; details: read-out: EC50
T1 sequence (Q96RI1 whole entry): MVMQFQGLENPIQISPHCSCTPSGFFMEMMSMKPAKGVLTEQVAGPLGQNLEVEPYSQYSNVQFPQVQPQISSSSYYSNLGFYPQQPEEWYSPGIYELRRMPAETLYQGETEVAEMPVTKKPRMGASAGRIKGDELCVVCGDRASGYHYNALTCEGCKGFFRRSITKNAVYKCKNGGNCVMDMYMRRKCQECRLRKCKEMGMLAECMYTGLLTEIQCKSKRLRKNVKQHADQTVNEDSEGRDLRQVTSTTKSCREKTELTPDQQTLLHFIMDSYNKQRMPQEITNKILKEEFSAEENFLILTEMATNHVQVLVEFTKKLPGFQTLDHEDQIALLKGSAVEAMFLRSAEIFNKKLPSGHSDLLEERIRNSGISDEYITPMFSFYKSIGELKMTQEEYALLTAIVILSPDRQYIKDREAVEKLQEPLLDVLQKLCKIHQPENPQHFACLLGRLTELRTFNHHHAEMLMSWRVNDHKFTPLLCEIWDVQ

[8] = molecular target: T2, Bile acid receptor (Homo sapiens) (UniProt Q96RI1); test: Agonist activity at human full length FXR transfected in HEK293 cells coexpressing pTRexDest/pGL2promotor assessed as luciferase activity by direct reporter cellular assay relative to GW-4064; assay type: functional, cell-based
T2 sequence (whole entry): T1 sequence (Q96RI1 whole entry)

[9] = molecular target: T2, Bile acid receptor (Homo sapiens); test: Agonist activity at human […] FXR LBD expressed in HEK293 cells coexpressing GAL4-DNA bindig domain and pFRluc by mammalian one-hybrid assay relative to GW-4064; assay type: functional, cell-based
[10] = molecular target: T2, Bile acid receptor (Homo sapiens); test: Agonist activity at human GST-fused FXR LBD assessed as cofactor peptide interaction with receptor ligand binding domain by FRET assay relative to GW-4064
Bile acid receptor [11] = molecular target: T1, Bile acid receptor; test: Agonist activity at human GST-fused FXR LBD assessed as cofactor peptide interaction with receptor ligand binding domain by FRET assay
Bile acid receptor [12] = molecular target: T1, Bile acid receptor; test: Agonist activity at human […] FXR LBD expressed in HEK293 cells coexpressing GAL4-DNA bindig domain and pFRluc by mammalian one-hybrid assay; assay type: functional, cell-based; details: read-out: EC50

CC[C@H]1[C@@H](O)[C@@H]2[C@H](CC[C@]3(C)[C@@H]([C@H](C)CCC(=O)O)CC[C@@H]23)[C@@]2(C)CC[C@@H](O)C[C@@H]12 [OBETICHOLIC ACID]
Activity (Mus musculus [1]): Active | concentration at 24 h [2]: 16.6 µM | Activity (Mus musculus [3]): Active | concentration at 4 h [4]: 13.9 µM | concentration at 4 h [5]: 2.12 µM | concentration at 24 h [6]: 3.24 µM

CC(Oc1cccc(C(=O)O)c1)c1ccc(OCc2c(-c3c(Cl)cccc3Cl)noc2C2CC2)nc1C(F)(F)F (stereo unspecified)
EC50 (Bile acid receptor [7]): 58 nM | Efficacy [8]: 49% | Efficacy [9]: 50% | Efficacy [10]: 102% | EC50 (Bile acid receptor [11]): 155 nM | EC50 (Bile acid receptor [12]): 107 nM

CC(C)c1onc(-c2c(Cl)cccc2Cl)c1COc1ccc(N(C)Cc2cccc(C(=O)NS(C)(=O)=O)c2)c(C(F)(F)F)n1
EC50 (Bile acid receptor [7]): 20 nM | Efficacy [8]: 72% | Efficacy [9]: 59% | Efficacy [10]: 110% | EC50 (Bile acid receptor [11]): 48 nM | EC50 (Bile acid receptor [12]): 279 nM

CC(C)c1onc(-c2c(Cl)cccc2Cl)c1COc1ccc(NCc2ccc(C(=O)O)cc2)c(C(F)(F)F)n1
EC50 (Bile acid receptor [7]): 101 nM | Efficacy [8]: 45% | Efficacy [9]: 48% | Efficacy [10]: 97% | EC50 (Bile acid receptor [11]): 162 nM | EC50 (Bile acid receptor [12]): 398 nM

CC(C)c1onc(-c2c(Cl)cccc2Cl)c1COc1cnc(N(C)Cc2cccc(C(=O)O)c2)c(Cl)c1
EC50 (Bile acid receptor [7]): 61 nM | Efficacy [8]: 54% | Efficacy [9]: 42% | Efficacy [10]: 105% | EC50 (Bile acid receptor [11]): 190 nM | EC50 (Bile acid receptor [12]): 100 nM

CC(C)c1onc(-c2c(Cl)cccc2Cl)c1COc1ccc(N(C)Cc2cccc(C(=O)NCCOP(=O)(O)O)c2)c(C(F)(F)F)n1
EC50 (Bile acid receptor [7]): 216 nM | Efficacy [8]: 61% | Efficacy [9]: 48% | Efficacy [10]: 114% | EC50 (Bile acid receptor [11]): 36 nM | EC50 (Bile acid receptor [12]): 457 nM
